One data set concerns the target T1, Oxytocin receptor (Homo sapiens, UniProt P30559).
T1 sequence (P30559 whole entry): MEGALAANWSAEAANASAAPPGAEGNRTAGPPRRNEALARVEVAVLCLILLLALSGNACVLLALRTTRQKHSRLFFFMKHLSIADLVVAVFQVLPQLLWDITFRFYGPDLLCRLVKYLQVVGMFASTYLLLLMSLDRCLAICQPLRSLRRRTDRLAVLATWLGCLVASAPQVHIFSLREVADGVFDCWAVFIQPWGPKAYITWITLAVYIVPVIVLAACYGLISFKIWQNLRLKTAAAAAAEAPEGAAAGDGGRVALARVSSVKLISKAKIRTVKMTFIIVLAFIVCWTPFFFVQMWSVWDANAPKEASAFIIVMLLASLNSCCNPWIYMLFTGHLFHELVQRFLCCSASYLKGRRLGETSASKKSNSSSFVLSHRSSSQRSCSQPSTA
Put plainly: Antagonist activity at human cloned oxytocin receptor by cell based beta lactamase assay. Format: functional.

In a further data set the target is Vasopressin V1a receptor (Homo sapiens, UniProt P37288). Put plainly: Antagonist activity at human cloned vasopressin V1a receptor by cell based beta lactamase assay. In kind it is functional.
Sequence of Vasopressin V1a receptor (P37288 whole entry): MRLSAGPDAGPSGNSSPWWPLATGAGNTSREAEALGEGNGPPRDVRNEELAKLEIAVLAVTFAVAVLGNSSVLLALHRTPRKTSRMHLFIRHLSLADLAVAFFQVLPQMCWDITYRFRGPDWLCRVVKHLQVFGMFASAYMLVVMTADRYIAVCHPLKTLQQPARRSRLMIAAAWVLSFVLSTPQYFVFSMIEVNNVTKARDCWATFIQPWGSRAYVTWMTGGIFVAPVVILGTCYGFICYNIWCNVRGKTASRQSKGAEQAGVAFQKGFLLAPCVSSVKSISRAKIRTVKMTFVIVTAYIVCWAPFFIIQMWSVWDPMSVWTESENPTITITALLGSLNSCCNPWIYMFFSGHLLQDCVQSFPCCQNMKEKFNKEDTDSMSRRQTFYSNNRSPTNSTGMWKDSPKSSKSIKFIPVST
A further data set addresses Vasopressin V2 receptor (Homo sapiens, UniProt P30518). Put plainly: Antagonist activity at human cloned vasopressin V2 receptor by cell based beta lactamase assay. In kind it is functional.
The next data set deals with Liver microsomes. Put plainly: Intrinsic clearance in human liver microsomes. Format: ADME, Microsome. (Liver microsomes are a subcellular fraction often used to study metabolism.)
Data set [1] concerns Rattus norvegicus. Put plainly: Volume of distribution in rat at 0.5 mg/kg, po. In kind it is ADME, organism-based. The arrangement: dose 0.5 mg/kg, route oral. Conditions: in vivo.
A short description of data set [2]: Aqueous solubility at pH 7.5. In kind it is physicochemical. The following applies: buffer. In a few lines:
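Aqueous solubility was measured on fully crystalline material at pH 7.5.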

Data set [3] in a line: Clearance in rat at 2 mg/kg, po. In kind it is ADME, organism-based. The arrangement: dose 2 mg/kg, route oral. The following applies: in vivo. In a few lines: (§1)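 Pharmacokinetic parameters from oral dosing of a suspension of fully crystalline material, at 2 mg/Kg in rat and 0.2 mg/Kg in dog.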
Data set [4] in a line: Half life in rat at 2 mg/kg, po. In kind it is ADME, organism-based. The arrangement: dose 2 mg/kg, route oral. Conditions: in vivo. In a few lines:
as §1

Data set [5] concerns Rattus norvegicus. Put plainly: Volume of distribution in rat at 2 mg/kg, po. In kind it is ADME, organism-based. The arrangement: dose 2 mg/kg, route oral. Conditions: in vivo. In a few lines: as §1
Data set [6] is described as follows: Oral bioavailability in rat at 2 mg/kg. Format: ADME, organism-based. The following applies: in vivo. The method in brief: (§2)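 Oral bioavailability from oral dosing of a suspension of fully crystalline material, at 2 mg/Kg in rat and 0.2 mg/Kg in dog, calculated by comparison with iv pharmacokinetic data.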
Data set [7] is described as follows: Clearance in dog at 0.2 mg/kg, po. The arrangement: dose 0.2 mg/kg, route oral. In kind it is ADME, organism-based, Canis lupus familiaris. Conditions: in vivo. The method in brief:
as §1

A short description of data set [8]: Half life in dog at 0.2 mg/kg, po. The following applies: in vivo. The arrangement: dose 0.2 mg/kg, route oral. Format: ADME, organism-based, Canis lupus familiaris. In a few lines: as §1
For the next data set, the system named is Canis familiaris. Put plainly: Volume of distribution in dog at 0.2 mg/kg, po. Conditions: in vivo. The arrangement: dose 0.2 mg/kg, route oral. In kind it is ADME, organism-based, Canis lupus familiaris. In a few lines:
as §1

Data set [9] is described as follows: Oral bioavailability in dog at 0.2 mg/kg, po. Conditions: in vivo. In kind it is ADME, organism-based, Canis lupus familiaris. The method in brief: as §2
The next data set concerns the target Substance-P receptor (Homo sapiens, UniProt P25103). Put plainly: Binding affinity to NK1 receptor.
Data set [10] concerns the target Kappa-type opioid receptor (Homo sapiens, UniProt P41145). Put plainly: Binding affinity to kappa opioid receptor.
Data set [11] addresses Growth hormone secretagogue receptor type 1 (Homo sapiens, UniProt Q92847). Put plainly: Binding affinity to ghrelin receptor.

≈ marks a conversion by molar mass, not a printed value.

Sequence of Vasopressin V2 receptor (P30518 whole entry): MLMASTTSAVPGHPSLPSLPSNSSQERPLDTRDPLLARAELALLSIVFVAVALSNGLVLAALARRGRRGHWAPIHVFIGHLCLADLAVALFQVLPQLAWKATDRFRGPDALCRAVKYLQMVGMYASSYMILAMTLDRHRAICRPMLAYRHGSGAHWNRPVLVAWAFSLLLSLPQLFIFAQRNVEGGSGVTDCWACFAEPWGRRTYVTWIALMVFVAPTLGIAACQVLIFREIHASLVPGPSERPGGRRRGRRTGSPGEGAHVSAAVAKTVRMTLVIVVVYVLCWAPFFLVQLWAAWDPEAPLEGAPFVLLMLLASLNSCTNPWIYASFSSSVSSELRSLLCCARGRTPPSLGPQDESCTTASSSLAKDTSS
Sequence of Growth hormone secretagogue receptor type 1 (Q92847 whole entry): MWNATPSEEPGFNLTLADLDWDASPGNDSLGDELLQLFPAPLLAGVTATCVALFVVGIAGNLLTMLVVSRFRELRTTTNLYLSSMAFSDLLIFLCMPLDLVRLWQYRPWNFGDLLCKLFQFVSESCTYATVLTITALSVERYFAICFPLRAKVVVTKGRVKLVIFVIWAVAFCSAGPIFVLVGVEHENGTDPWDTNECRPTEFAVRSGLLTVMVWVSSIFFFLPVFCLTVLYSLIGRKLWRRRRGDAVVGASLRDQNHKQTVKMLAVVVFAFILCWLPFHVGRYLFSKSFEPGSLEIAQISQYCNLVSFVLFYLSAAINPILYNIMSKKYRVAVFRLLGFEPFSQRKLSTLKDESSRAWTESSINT
Sequence of Kappa-type opioid receptor (P41145 whole entry): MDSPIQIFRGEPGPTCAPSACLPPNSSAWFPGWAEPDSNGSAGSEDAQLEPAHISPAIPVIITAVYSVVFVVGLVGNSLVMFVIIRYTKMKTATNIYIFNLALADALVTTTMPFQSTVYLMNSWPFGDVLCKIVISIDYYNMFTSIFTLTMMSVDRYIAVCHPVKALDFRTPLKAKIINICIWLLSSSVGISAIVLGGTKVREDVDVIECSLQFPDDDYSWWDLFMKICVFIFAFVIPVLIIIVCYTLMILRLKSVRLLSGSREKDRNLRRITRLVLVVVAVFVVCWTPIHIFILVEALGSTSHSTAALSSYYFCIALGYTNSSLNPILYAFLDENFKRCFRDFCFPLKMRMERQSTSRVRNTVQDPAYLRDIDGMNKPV
Sequence of Substance-P receptor (P25103 whole entry): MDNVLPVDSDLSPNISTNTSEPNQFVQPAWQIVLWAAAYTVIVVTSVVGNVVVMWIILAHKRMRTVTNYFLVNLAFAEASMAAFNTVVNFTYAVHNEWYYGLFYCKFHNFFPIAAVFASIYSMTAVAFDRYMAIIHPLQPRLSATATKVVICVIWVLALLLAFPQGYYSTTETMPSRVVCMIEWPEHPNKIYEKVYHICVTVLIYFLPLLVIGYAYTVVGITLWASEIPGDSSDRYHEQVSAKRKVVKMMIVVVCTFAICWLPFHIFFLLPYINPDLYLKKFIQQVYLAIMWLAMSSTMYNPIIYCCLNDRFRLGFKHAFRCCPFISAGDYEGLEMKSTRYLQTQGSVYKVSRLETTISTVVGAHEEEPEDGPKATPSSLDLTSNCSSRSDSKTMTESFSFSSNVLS

By Ki is commonly meant a measure of affinity in units of concentration, obtained from inhibition or displacement. As for `COCc1nnc(N2CCC(Oc3ccccc3C)CC2)n1-c1ccc(OC)nc1`, the Ki was 0.0022 µM at Oxytocin receptor, 0.0244 µM on Vasopressin V1a receptor and over 10 µM at Vasopressin V2 receptor.
On to `COc1ccc(-n2c(C)nnc2N2CCC(Oc3cc(F)cc(F)c3C)CC2)cn1`, for which the values for the Ki on Oxytocin receptor, on Vasopressin V1a receptor and on Vasopressin V2 receptor were 0.0004 µM, 0.175 µM and over 10 µM, respectively.
Consider `COc1ccc(-n2c(C)nnc2N2CC(Oc3ccccc3)C2)cn1`, for which the Ki on Oxytocin receptor is 0.304 µM; at Vasopressin V1a receptor, over 10 µM; on Vasopressin V2 receptor, over 10 µM. The clearance in the data set on Liver microsomes is under 7 µL/min/mg.
Consider `COCc1nnc(N2CC[C@H](Oc3ccccc3C)C2)n1-c1ccc(OC)nc1`, for which the Ki at Oxytocin receptor is 0.207 µM; at Vasopressin V1a receptor it was 0.522 µM; on Vasopressin V2 receptor, over 10 µM.
For `COc1ccc(-n2c(C)nnc2N2CCC(Oc3ccccc3)CC2)cn1` the same measures were 0.114 µM, 0.127 µM and over 10 µM.
In the same order, the values of `COc1ccc(-n2c(C)nnc2N2CC(Oc3ccc(F)cc3C)C2)cn1` are 0.0175 µM, 0.608 µM and over 10 µM.
In the same order, the values of `COc1ccc(-n2c(C)nnc2N2CCC(Oc3ccccc3C)CC2)cn1` are 0.0054 µM, 0.0216 µM and over 10 µM.
For `COCc1nnc(N2CC[C@@H](Oc3cc(F)cc(F)c3C)C2)n1-c1ccc(OC)nc1`, the Ki at Oxytocin receptor was 0.0058 µM; on Vasopressin V1a receptor it was 1 µM; on Vasopressin V2 receptor it was over 10 µM. The clearance in the data set with Liver microsomes came out at 107 µL/min/mg.
In the case of `COc1ccc(-n2c(C)nnc2N2CCC(Oc3ccc(F)cc3C)CC2)cn1`, the figures for the Ki on Vasopressin V1a receptor and on Vasopressin V2 receptor were 0.111 µM and over 10 µM, respectively. The clearance with Liver microsomes stood at 23 µL/min/mg.
For `COCc1nnc(N2CC(Oc3ccc(F)cc3C)C2)n1-c1ccc(OC)nc1`, the Ki worked out at 0.0184 µM at Oxytocin receptor, 0.719 µM on Vasopressin V1a receptor and 1.19 µM at Vasopressin V2 receptor.
At Vasopressin V2 receptor, `COc1ccc(-n2c(C)nnc2-c2cnc(-c3ccc(F)cc3C)cn2)cn1` came in with a Ki of over 10 µM. In the data set on Rattus norvegicus [1], the Vd came out at 4.4 L/kg.
For the molecule `COCc1nnc(N2CC[C@@H](Oc3ccccc3C)C2)n1-c1ccc(OC)nc1`, the values for the Ki at Oxytocin receptor, at Vasopressin V1a receptor and on Vasopressin V2 receptor were 0.0285 µM, 0.255 µM and over 10 µM, respectively.
On to `COc1ccc(-n2c(C)nnc2N2CCC(Oc3cccc(F)c3C)CC2)cn1`, for which the results for the inhibition constant Ki on Oxytocin receptor and on Vasopressin V2 receptor were 0.0026 µM and over 10 µM, respectively. Also, the clearance in the data set with Liver microsomes amounted to 24 µL/min/mg.
Take `COc1ccc(-n2c(C)nnc2N2CC(Oc3ccccc3Cl)C2)cn1`: the Ki on Oxytocin receptor is 0.0551 µM; on Vasopressin V1a receptor, 1.94 µM; on Vasopressin V2 receptor it was over 10 µM.
In the case of `COCc1nnc(N2CC(Oc3ccccc3Cl)C2)n1-c1ccc(OC)nc1`, the Ki on Oxytocin receptor was 0.0325 µM; on Vasopressin V1a receptor, 1.34 µM; at Vasopressin V2 receptor, over 10 µM. Moreover, the clearance with Liver microsomes is 21 µL/min/mg.
In the same order, the values of `COCc1nnc(N2CC[C@@H](Oc3ccc(F)cc3C)C2)n1-c1ccc(OC)nc1` are 0.0179 µM, 0.586 µM, over 10 µM and over 440 µL/min/mg.
In the same order, the values of `COc1ccc(-n2c(C)nnc2N2CC[C@@H](Oc3ccccc3C)C2)cn1` are 0.0359 µM, 0.734 µM, over 10 µM and 32 µL/min/mg.
As for `COc1ccc(-n2c(C)nnc2N2CC(Oc3cc(F)ccc3C)C2)cn1`, the figures for the Ki at Oxytocin receptor, at Vasopressin V1a receptor and on Vasopressin V2 receptor were 0.04 µM, 1.68 µM and 2.77 µM, respectively.
For the molecule `COc1ccc(-n2c(C)nnc2N2CC[C@@H](Oc3ccc(F)cc3C)C2)cn1`, the Ki at Oxytocin receptor is 0.0318 µM; at Vasopressin V1a receptor, 0.941 µM; on Vasopressin V2 receptor, over 10 µM. Further, the clearance in the data set on Liver microsomes came out at 95 µL/min/mg.
For `COc1ccc(-n2c(C)nnc2N2CC[C@@H](Oc3ccccc3)C2)cn1`, the Ki on Oxytocin receptor was 0.17 µM; at Vasopressin V1a receptor, 1.84 µM; on Vasopressin V2 receptor it was over 10 µM.
For `COc1ccc(-n2c(C)nnc2N2CC(Oc3ccc(F)cc3Cl)C2)cn1`, the Ki was 0.0284 µM on Oxytocin receptor, 2.43 µM at Vasopressin V1a receptor and over 10 µM on Vasopressin V2 receptor. The clearance with Liver microsomes came to 22 µL/min/mg.
A word on the solubility: it is the concentration that dissolves in the medium under given conditions. One may read the CL/F as the apparent clearance, not corrected for the fraction that reaches the circulation. As usually defined, the half-life is the time needed for the level to fall by half in the phase considered. Usually bioavailability stands for dose-corrected exposure relative to a reference, in per cent. The low end stands for little systemic uptake, the high end for much systemic uptake. Consider `COCc1nnc(N2CC(Oc3ccc(F)cc3Cl)C2)n1-c1ccc(OC)nc1`, for which the Ki on Oxytocin receptor is 0.0095 µM; at Vasopressin V1a receptor it was 1.12 µM; at Vasopressin V2 receptor, over 10 µM; on Substance-P receptor it was 6.5 µM; in data set [10] it was 3 µM; in data set [11], 4.4 µM. The molecule also registered a clearance in the data set on Liver microsomes of 10 µL/min/mg. In [2], this molecule came in with a solubility of 59 µg/mL (≈ 141 µM). The figures for the CL/F in data set [3] and in data set [7] were 36 mL/min/kg and 8 mL/min/kg, respectively. For the same molecule, the results for the half-life in [4] and in data set [8] were 0.9 h and 1.9 h, respectively. In addition, the Vd in the data set on Rattus norvegicus [5] came to 2.5 L/kg; with Canis familiaris it was 1.3 L/kg. Moreover, the bioavailability was 62% in [6] and 81% in [9].

These data come from ChEMBL document CHEMBL1153191, “Triazole oxytocin antagonists: Identification of an aryloxyazetidine replacement for a biaryl substituent” (Bioorg Med Chem Lett, 2010).
